Values after ≈ are worked out from the molar mass of the structure shown.
What was measured:
[1] = system: Staphylococcus epidermidis; assay: Antibacterial activity against Staphylococcus epidermidis assessed as inhibition of visible bacterial growth incubated for 18 to 20 hrs by microbroth dilution method; assay type: functional; details: time 18-20 hrs
Method in brief: (§1)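 Inoculum was a 4–6 h broth culture adjusted to 0.5 McFarland turbidity and diluted to a final 5 × 10^5 CFU mL−1. Plates were incubated at 35 °C for 18–20 h. MIC was the lowest concentration giving complete inhibition of visible growth. Run three times.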

Streptococcus pneumoniae = assay: Antibacterial activity against Streptococcus pneumoniae assessed as inhibition of visible bacterial growth incubated for 18 to 20 hrs by microbroth dilution method; assay type: functional; details: time 18-20 hrs
Saccharomyces cerevisiae = assay: Antifungal activity against Saccharomyces cerevisiae assessed as inhibition of fungal growth incubated for 72 hrs by agar dilution method; assay type: functional
Method in brief: (§2)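 Agar dilution on Sabouraud dextrose agar, with compound solutions at 400 down to 0.78 μg mL−1 (twofold series). Fungal suspensions containing […] were applied to agar plates serially diluted with test compound. Plates were incubated at 35 °C, and MIC was read after 72 h. Experiments were performed three times.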

Fusarium oxysporum = assay: Antifungal activity against Fusarium oxysporum assessed as inhibition of fungal growth incubated for 72 hrs by agar dilution method; assay type: functional; method in brief: as §2
Klebsiella pneumoniae = assay: Antibacterial activity against Klebsiella pneumoniae assessed as inhibition of visible bacterial growth incubated for 18 to 20 hrs by microbroth dilution method; assay type: functional; details: time 18-20 hrs; method in brief: as §1
Pseudomonas aeruginosa = assay: Antibacterial activity against Pseudomonas aeruginosa assessed as inhibition of visible bacterial growth incubated for 18 to 20 hrs by microbroth dilution method; assay type: functional; details: time 18-20 hrs; method in brief: as §1
Bacillus subtilis = assay: Antibacterial activity against Bacillus subtilis assessed as inhibition of visible bacterial growth incubated for 18 to 20 hrs by microbroth dilution method; assay type: functional; details: time 18-20 hrs; method in brief: as §1
Aspergillus niger = assay: Antifungal activity against Aspergillus niger assessed as inhibition of fungal growth incubated for 72 hrs by agar dilution method; assay type: functional; method in brief: as §2
Clostridioides difficile = assay: Antibacterial activity against Clostridium difficile assessed as inhibition of visible bacterial growth incubated for 18 to 20 hrs by microbroth dilution method; assay type: functional; details: time 18-20 hrs
Escherichia coli = assay: Antibacterial activity against Escherichia coli assessed as inhibition of visible bacterial growth incubated for 18 to 20 hrs by microbroth dilution method; assay type: functional; details: time 18-20 hrs; method in brief: as §1
Salmonella typhimurium = assay: Antibacterial activity against Salmonella typhimurium assessed as inhibition of visible bacterial growth incubated for 18 to 20 hrs by microbroth dilution method; assay type: functional, Salmonella enterica subsp. enterica serovar Typhimurium; details: Salmonella enterica; time 18-20 hrs; method in brief: as §1
Candida albicans = assay: Antifungal activity against Candida albicans assessed as inhibition of fungal growth incubated for 72 hrs by agar dilution method; assay type: functional; method in brief: as §2
Aspergillus flavus = assay: Antifungal activity against Aspergillus flavus assessed as inhibition of fungal growth incubated for 72 hrs by agar dilution method; assay type: functional; method in brief: as §2
Staphylococcus aureus = assay: Antibacterial activity against Staphylococcus aureus assessed as inhibition of visible bacterial growth incubated for 18 to 20 hrs by microbroth dilution method; assay type: functional; details: time 18-20 hrs; method in brief: as §1
Topoisomerase IV = Topoisomerase IV (Staphylococcus aureus, UniProt P0C1S7+P0C1U9); assay: Inhibition of Staphylococcus aureus DNA topoisomerase 4 using supercoiled plasmid DNA as substrate; assay type: protein-complex assay
Topoisomerase IV, sequence (P0C1U9 whole entry): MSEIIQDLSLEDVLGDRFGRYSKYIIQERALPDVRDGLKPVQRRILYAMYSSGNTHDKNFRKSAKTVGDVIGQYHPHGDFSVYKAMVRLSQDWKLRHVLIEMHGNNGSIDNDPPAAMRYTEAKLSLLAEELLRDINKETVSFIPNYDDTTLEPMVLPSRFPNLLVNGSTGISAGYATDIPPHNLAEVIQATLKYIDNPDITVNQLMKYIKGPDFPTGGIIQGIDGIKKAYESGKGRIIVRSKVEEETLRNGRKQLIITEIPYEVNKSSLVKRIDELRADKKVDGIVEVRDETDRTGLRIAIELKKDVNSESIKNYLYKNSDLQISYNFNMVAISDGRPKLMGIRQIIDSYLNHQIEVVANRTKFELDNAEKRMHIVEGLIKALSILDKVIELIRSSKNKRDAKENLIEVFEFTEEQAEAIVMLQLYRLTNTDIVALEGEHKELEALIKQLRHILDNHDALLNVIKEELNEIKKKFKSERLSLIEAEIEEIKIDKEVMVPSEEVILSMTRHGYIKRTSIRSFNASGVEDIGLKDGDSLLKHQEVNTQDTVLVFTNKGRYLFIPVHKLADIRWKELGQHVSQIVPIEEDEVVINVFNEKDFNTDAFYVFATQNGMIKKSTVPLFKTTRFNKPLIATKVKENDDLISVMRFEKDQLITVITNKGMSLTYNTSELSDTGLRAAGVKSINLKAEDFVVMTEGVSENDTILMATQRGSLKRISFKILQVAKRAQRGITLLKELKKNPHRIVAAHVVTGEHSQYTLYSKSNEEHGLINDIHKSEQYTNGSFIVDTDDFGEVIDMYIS
Topoisomerase IV, sequence (P0C1S7 whole entry): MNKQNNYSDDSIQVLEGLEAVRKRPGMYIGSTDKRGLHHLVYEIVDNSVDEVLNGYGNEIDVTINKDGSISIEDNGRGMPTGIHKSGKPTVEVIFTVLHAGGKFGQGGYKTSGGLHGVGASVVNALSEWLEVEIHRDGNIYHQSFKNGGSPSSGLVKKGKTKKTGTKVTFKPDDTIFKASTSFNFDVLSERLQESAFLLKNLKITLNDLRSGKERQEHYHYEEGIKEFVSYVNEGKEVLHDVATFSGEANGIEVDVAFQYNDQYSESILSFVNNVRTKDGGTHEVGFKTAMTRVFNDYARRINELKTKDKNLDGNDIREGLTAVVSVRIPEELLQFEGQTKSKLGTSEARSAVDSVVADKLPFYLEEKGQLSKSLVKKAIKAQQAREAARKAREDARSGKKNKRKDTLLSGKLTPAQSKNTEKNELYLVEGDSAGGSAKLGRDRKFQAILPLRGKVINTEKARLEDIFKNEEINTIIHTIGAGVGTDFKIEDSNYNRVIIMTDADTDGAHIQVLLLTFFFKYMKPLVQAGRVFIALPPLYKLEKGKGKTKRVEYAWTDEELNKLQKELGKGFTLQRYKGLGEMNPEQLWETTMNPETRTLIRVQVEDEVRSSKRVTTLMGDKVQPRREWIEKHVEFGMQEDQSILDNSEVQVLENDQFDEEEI

Dihydrofolate reductase = Dihydrofolate reductase (Staphylococcus aureus, UniProt P0A017); assay: Inhibition of Staphylococcus aureus DHFR preincubated for 5 mins followed by dihydrofolic acid addition and measured for 10 mins by absorbance based assay
Dihydrofolate reductase, sequence (P0A017 whole entry): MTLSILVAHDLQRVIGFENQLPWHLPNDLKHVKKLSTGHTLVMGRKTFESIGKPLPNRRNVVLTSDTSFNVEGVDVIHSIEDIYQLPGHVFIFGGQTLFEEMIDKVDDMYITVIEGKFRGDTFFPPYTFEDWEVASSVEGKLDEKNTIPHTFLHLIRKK

DNA gyrase = DNA gyrase (Staphylococcus aureus, UniProt P0A0K8+P20831); assay: Inhibition of Staphylococcus aureus DNA gyrase incubated for 30 mins in presence of relaxed plasmid DNA by supercoiling based gel electrophoresis analysis; assay type: protein-complex assay
DNA gyrase, sequence (P0A0K8 whole entry): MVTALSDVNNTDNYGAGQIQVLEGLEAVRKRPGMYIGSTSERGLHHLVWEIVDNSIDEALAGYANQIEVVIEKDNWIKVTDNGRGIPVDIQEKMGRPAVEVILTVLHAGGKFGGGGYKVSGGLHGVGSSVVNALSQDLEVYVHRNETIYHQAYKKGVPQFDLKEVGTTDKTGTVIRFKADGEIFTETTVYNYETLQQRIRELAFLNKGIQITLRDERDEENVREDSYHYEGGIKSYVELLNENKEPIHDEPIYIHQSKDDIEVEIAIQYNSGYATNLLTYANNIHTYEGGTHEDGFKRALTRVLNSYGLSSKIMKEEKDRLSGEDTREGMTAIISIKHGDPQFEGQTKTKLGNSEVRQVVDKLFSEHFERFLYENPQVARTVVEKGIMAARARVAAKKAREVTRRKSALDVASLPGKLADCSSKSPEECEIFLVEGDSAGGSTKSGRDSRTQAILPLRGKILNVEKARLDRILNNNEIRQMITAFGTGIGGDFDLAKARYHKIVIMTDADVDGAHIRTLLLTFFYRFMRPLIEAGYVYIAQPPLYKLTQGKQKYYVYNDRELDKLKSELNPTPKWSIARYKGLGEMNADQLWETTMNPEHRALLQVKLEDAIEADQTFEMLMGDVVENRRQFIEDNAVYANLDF
DNA gyrase, sequence (P20831 whole entry): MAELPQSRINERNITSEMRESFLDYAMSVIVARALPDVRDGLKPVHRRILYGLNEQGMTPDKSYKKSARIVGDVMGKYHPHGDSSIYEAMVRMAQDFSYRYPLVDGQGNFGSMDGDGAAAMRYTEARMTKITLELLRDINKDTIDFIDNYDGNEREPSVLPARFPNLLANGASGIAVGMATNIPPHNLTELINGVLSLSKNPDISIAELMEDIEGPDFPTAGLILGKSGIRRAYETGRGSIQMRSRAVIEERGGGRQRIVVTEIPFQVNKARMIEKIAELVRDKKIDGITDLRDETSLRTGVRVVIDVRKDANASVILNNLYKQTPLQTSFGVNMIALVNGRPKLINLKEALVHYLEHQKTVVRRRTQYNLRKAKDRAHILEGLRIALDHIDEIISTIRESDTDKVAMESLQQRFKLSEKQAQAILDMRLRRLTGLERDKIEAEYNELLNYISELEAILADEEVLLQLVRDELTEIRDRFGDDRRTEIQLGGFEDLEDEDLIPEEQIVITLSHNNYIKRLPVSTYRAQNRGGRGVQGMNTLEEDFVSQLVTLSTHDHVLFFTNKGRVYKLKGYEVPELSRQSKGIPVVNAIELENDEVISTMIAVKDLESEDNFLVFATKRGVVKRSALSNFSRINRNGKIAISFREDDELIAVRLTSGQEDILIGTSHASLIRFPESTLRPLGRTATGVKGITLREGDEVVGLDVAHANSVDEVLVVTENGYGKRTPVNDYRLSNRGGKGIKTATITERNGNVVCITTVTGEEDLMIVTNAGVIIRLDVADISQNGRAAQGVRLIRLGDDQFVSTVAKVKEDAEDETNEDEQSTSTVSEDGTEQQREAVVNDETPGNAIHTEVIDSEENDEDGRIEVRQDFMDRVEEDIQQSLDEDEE

Row | SMILES | MIC [1] | MIC (Streptococcus pneumoniae) | MIC (Saccharomyces cerevisiae) | MIC (Fusarium oxysporum) | MIC (Klebsiella pneumoniae) | MIC (Pseudomonas aeruginosa) | MIC (Bacillus subtilis) | MIC (Aspergillus niger) | MIC (Clostridioides difficile) | MIC (Escherichia coli) | MIC (Salmonella typhimurium) | MIC (Candida albicans) | MIC (Aspergillus flavus) | MIC (Staphylococcus aureus) | IC50 (Topoisomerase IV) | IC50 (Dihydrofolate reductase) | IC50 (DNA gyrase)
1 | CC(=O)OC[C@H]1O[C@@H](NC(=S)Nc2nc(-c3ccc(Br)cc3)cs2)[C@H](OC(C)=O)[C@@H](OC(C)=O)[C@@H]1OC(C)=O | 25 µg/mL (≈ 38.8 µM) | 50 µg/mL (≈ 77.6 µM) | 25 µg/mL (≈ 38.8 µM) | 0.78 µg/mL (≈ 1.21 µM) | 6.25 µg/mL (≈ 9.7 µM) | 100 µg/mL (≈ 155 µM) | 3.12 µg/mL (≈ 4.85 µM) | 50 µg/mL (≈ 77.6 µM) | 6.25 µg/mL (≈ 9.7 µM) | 1.56 µg/mL (≈ 2.42 µM) | 0.78 µg/mL (≈ 1.21 µM) | 50 µg/mL (≈ 77.6 µM) | 3.12 µg/mL (≈ 4.85 µM) | 12.5 µg/mL (≈ 19.4 µM) | – | – | –
2 | CC(=O)OC[C@H]1O[C@@H](NC(=S)Nc2nc(-c3ccccc3)cs2)[C@H](OC(C)=O)[C@@H](OC(C)=O)[C@@H]1OC(C)=O | 0.78 µg/mL (≈ 1.38 µM) | 25 µg/mL (≈ 44.2 µM) | 1.56 µg/mL (≈ 2.76 µM) | 6.25 µg/mL (≈ 11 µM) | 25 µg/mL (≈ 44.2 µM) | 6.25 µg/mL (≈ 11 µM) | 25 µg/mL (≈ 44.2 µM) | 0.78 µg/mL (≈ 1.38 µM) | 50 µg/mL (≈ 88.4 µM) | 100 µg/mL (≈ 177 µM) | 400 µg/mL (≈ 707 µM) | 3.12 µg/mL (≈ 5.52 µM) | 50 µg/mL (≈ 88.4 µM) | 200 µg/mL (≈ 354 µM) | – | – | –
3 | CC(=O)OC[C@H]1O[C@@H](NC(=S)Nc2nc(-c3cccc([N+](=O)[O-])c3)cs2)[C@H](OC(C)=O)[C@@H](OC(C)=O)[C@@H]1OC(C)=O | 12.5 µg/mL (≈ 20.5 µM) | 0.78 µg/mL (≈ 1.28 µM) | 6.25 µg/mL (≈ 10.2 µM) | 50 µg/mL (≈ 81.9 µM) | 3.12 µg/mL (≈ 5.12 µM) | 3.12 µg/mL (≈ 5.12 µM) | 6.25 µg/mL (≈ 10.2 µM) | 3.12 µg/mL (≈ 5.12 µM) | 0.78 µg/mL (≈ 1.28 µM) | 0.78 µg/mL (≈ 1.28 µM) | 3.12 µg/mL (≈ 5.12 µM) | 100 µg/mL (≈ 164 µM) | 0.78 µg/mL (≈ 1.28 µM) | 6.25 µg/mL (≈ 10.2 µM) | – | – | –
4 | CCc1ccc(-c2csc(NC(=S)N[C@@H]3O[C@H](COC(C)=O)[C@@H](OC(C)=O)[C@H](OC(C)=O)[C@H]3OC(C)=O)n2)cc1 | 6.25 µg/mL (≈ 10.5 µM) | 100 µg/mL (≈ 168 µM) | 400 µg/mL (≈ 674 µM) | 400 µg/mL (≈ 674 µM) | 50 µg/mL (≈ 84.2 µM) | 25 µg/mL (≈ 42.1 µM) | 0.78 µg/mL (≈ 1.31 µM) | 200 µg/mL (≈ 337 µM) | 400 µg/mL (≈ 674 µM) | 12.5 µg/mL (≈ 21.1 µM) | 100 µg/mL (≈ 168 µM) | 6.25 µg/mL (≈ 10.5 µM) | 200 µg/mL (≈ 337 µM) | 400 µg/mL (≈ 674 µM) | – | – | –
5 | CC(=O)OC[C@H]1O[C@@H](NC(=S)Nc2nc(-c3ccc(C)cc3)cs2)[C@H](OC(C)=O)[C@@H](OC(C)=O)[C@@H]1OC(C)=O | 400 µg/mL (≈ 690 µM) | 12.5 µg/mL (≈ 21.6 µM) | 0.78 µg/mL (≈ 1.35 µM) | 200 µg/mL (≈ 345 µM) | 200 µg/mL (≈ 345 µM) | 50 µg/mL (≈ 86.3 µM) | 100 µg/mL (≈ 173 µM) | 12.5 µg/mL (≈ 21.6 µM) | 25 µg/mL (≈ 43.1 µM) | 6.25 µg/mL (≈ 10.8 µM) | 25 µg/mL (≈ 43.1 µM) | 400 µg/mL (≈ 690 µM) | 12.5 µg/mL (≈ 21.6 µM) | 25 µg/mL (≈ 43.1 µM) | – | – | –
6 | COc1ccc(-c2csc(NC(=S)N[C@@H]3O[C@H](COC(C)=O)[C@@H](OC(C)=O)[C@H](OC(C)=O)[C@H]3OC(C)=O)n2)cc1[N+](=O)[O-] | 50 µg/mL (≈ 78 µM) | 6.25 µg/mL (≈ 9.76 µM) | 200 µg/mL (≈ 312 µM) | 25 µg/mL (≈ 39 µM) | 0.78 µg/mL (≈ 1.22 µM) | 0.78 µg/mL (≈ 1.22 µM) | 50 µg/mL (≈ 78 µM) | 100 µg/mL (≈ 156 µM) | 200 µg/mL (≈ 312 µM) | 200 µg/mL (≈ 312 µM) | 50 µg/mL (≈ 78 µM) | 12.5 µg/mL (≈ 19.5 µM) | 1.56 µg/mL (≈ 2.44 µM) | 0.78 µg/mL (≈ 1.22 µM) | 67300 nM | 130 nM | 1250 nM
7 | COc1ccc(-c2csc(NC(=S)N[C@@H]3O[C@H](COC(C)=O)[C@@H](OC(C)=O)[C@H](OC(C)=O)[C@H]3OC(C)=O)n2)cc1 | 100 µg/mL (≈ 168 µM) | 3.12 µg/mL (≈ 5.25 µM) | 12.5 µg/mL (≈ 21 µM) | 12.5 µg/mL (≈ 21 µM) | 1.56 µg/mL (≈ 2.62 µM) | 12.5 µg/mL (≈ 21 µM) | 400 µg/mL (≈ 672 µM) | 6.25 µg/mL (≈ 10.5 µM) | 3.12 µg/mL (≈ 5.25 µM) | 3.12 µg/mL (≈ 5.25 µM) | 6.25 µg/mL (≈ 10.5 µM) | 0.78 µg/mL (≈ 1.31 µM) | 6.25 µg/mL (≈ 10.5 µM) | 1.56 µg/mL (≈ 2.62 µM) | 79200 nM | 170 nM | 1370 nM
8 | CC(=O)OC[C@H]1O[C@@H](NC(=S)Nc2nc(-c3ccc(Cl)cc3)cs2)[C@H](OC(C)=O)[C@@H](OC(C)=O)[C@@H]1OC(C)=O | 3.12 µg/mL (≈ 5.21 µM) | 400 µg/mL (≈ 667 µM) | 3.12 µg/mL (≈ 5.21 µM) | 3.12 µg/mL (≈ 5.21 µM) | 12.5 µg/mL (≈ 20.8 µM) | 200 µg/mL (≈ 333 µM) | 12.5 µg/mL (≈ 20.8 µM) | 25 µg/mL (≈ 41.7 µM) | 12.5 µg/mL (≈ 20.8 µM) | 50 µg/mL (≈ 83.3 µM) | 12.5 µg/mL (≈ 20.8 µM) | 25 µg/mL (≈ 41.7 µM) | 25 µg/mL (≈ 41.7 µM) | 3.12 µg/mL (≈ 5.21 µM) | 68700 nM | 230 nM | 2820 nM
9 | O=C(O)c1cn(C2CC2)c2cc(N3CCNCC3)c(F)cc2c1=O [CIPROFLOXACIN] | 3.12 µg/mL (≈ 9.43 µM) | – | – | – | 1.56 µg/mL (≈ 4.71 µM) | 1.56 µg/mL (≈ 4.71 µM) | 3.12 µg/mL (≈ 9.43 µM) | – | – | – | 1.56 µg/mL (≈ 4.71 µM) | – | – | 3.12 µg/mL (≈ 9.43 µM) | – | – | –
10 | OC(Cn1cncn1)(Cn1cncn1)c1ccc(F)cc1F [FLUCONAZOLE] | – | – | 0.78 µg/mL (≈ 2.55 µM) | 0.78 µg/mL (≈ 2.55 µM) | – | – | – | 1.56 µg/mL (≈ 5.09 µM) | – | – | – | 0.78 µg/mL (≈ 2.55 µM) | 0.78 µg/mL (≈ 2.55 µM) | – | – | – | –
11 | Clc1ccc(COC(Cn2ccnc2)c2ccc(Cl)cc2Cl)c(Cl)c1 (configuration not stated) [MICONAZOLE] | – | – | 3.12 µg/mL (≈ 7.51 µM) | 3.12 µg/mL (≈ 7.51 µM) | – | – | – | 1.56 µg/mL (≈ 3.75 µM) | – | – | – | 3.12 µg/mL (≈ 7.51 µM) | 1.56 µg/mL (≈ 3.75 µM) | – | – | – | –
12 | CN[C@H](CC(C)C)C(=O)N[C@H]1C(=O)N[C@@H](CC(N)=O)C(=O)N[C@H]2C(=O)N[C@H]3C(=O)N[C@H](C(=O)N[C@H](C(=O)O)c4cc(O)cc(O)c4-c4cc3ccc4O)[C@H](O)c3ccc(c(Cl)c3)Oc3cc2cc(c3O[C@@H]2O[C@H](CO)[C@@H](O)[C@H](O)[C@H]2O[C@H]2C[C@](C)(N)[C@H](O)[C@H](C)O2)Oc2ccc(cc2Cl)[C@H]1O [VANCOMYCIN] | 0.78 µg/mL (≈ 0.538 µM) | 1.56 µg/mL (≈ 1.08 µM) | – | – | – | – | 1.56 µg/mL (≈ 1.08 µM) | – | 1.56 µg/mL (≈ 1.08 µM) | – | – | – | – | 1.56 µg/mL (≈ 1.08 µM) | – | – | –

Reference: ChEMBL document CHEMBL5329146, “Thiourea derivatives containing 4-arylthiazoles and d-glucose moiety: design, synthesis, antimicrobial activity evaluation, and molecular docking/dynamics simulations” (RSC Med Chem, 2023)
